Article PMC4346016 (Drug Design, Development and Therapy, 2015)
Like-named read-outs stand apart in the source and are kept apart here.

Assays:
[1] = format: in vivo, human; settings: for AUClast geometric mean ratio (90% CI): dapoxetine with udenafil combined therapy/dapoxetine monotherapy; for half-life: t1/2β
Outline: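 Six-sequence, three-period crossover in healthy men aged 20–45, fasted, with a 7-day washout. Single oral doses of dapoxetine 60 mg alone or with udenafil 200 mg. EDTA plasma was sampled from predose to 48 h. Parent and desmethyl metabolite were measured by UPLC-MS/MS with deuterated internal standards. Non-compartmental analysis: AUClast by trapezoidal rule, AUC0~∞ = AUClast + Clast/λz, CL/F = dose/AUC0~∞. Ratios from log-transformed mixed-model ANOVA with 90% CI.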

[2] = Tolerability / adverse drug reactions in healthy male subjects; format: in vivo, human; settings: for Abdominal discomfort: number of events / Abdominal discomfort: number of subjects / Adverse drug reactions, total: number of events / Decreased appetite: number of events / Decreased appetite: number of subjects / Diarrhea: number of events / Diarrhea: number of subjects / Dizziness: number of events / Dizziness: number of subjects / Headache: number of events / Headache: number of subjects / Insomnia: number of events / Insomnia: number of subjects / Nausea: number of events / Nausea: number of subjects / Ocular hyperemia: number of events / Ocular hyperemia: number of subjects / Somnolence: number of events / Somnolence: number of subjects / Suicidal ideation: number of events / Suicidal ideation: number of subjects / Vomiting: number of events / Vomiting: number of subjects / hyperhidrosis: number of events / hyperhidrosis: number of subjects / Adverse drug reactions, total: number of subjects: n=23 per treatment; for Adverse drug reactions, total: number of subjects / tolerability: udenafil 200 mg, dapoxetine 60 mg; for tolerability: alone or concomitantly, single oral doses
Outline: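 Safety was monitored through each 48 h period and at follow-up 5–9 days after the last dose. Assessments were vital signs, 12-lead ECGs, hematology, blood chemistry, urinalysis, physical examinations and adverse-event monitoring. Each event was recorded with its symptoms/signs, duration, intensity, relation to study drug, action taken, outcome and seriousness. Counts are given as subjects and as events.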

[3] = cited from earlier work
[4] = integrated analysis of five trials, 6,081 patients; cited from earlier work
[5] = cited from earlier work; remark: listed apart in the source
[6] = format: in vivo, human; settings: for half-life: t1/2β; for half-life / CL/F: mean ± SD; for half-life / Tmax / CL/F: n=22; for Tmax: median (min, max); for pharmacokinetic interaction with dapoxetine: single oral doses; for AUClast geometric mean ratio (90% CI): udenafil with dapoxetine combined therapy/udenafil monotherapy
Outline: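 Crossover in healthy fasted men: single oral udenafil 200 mg alone or with dapoxetine 60 mg, with 240 mL water and a 1-week washout. Blood was taken 0.25–48 h postdose into EDTA and spun at 1,800 g, 4°C. Udenafil (5.0–2,000.0 ng/mL) and DA-8164 (0.25–100.00 ng/mL) were measured by UPLC-MS/MS. Non-compartmental AUC and CL/F were derived. Geometric mean ratios with 90% CI came from log-transformed mixed-model ANOVA.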

[7] = format: in vivo, human; settings: two-compartment model, WinNonlin
[8] = cited from earlier work; remark: listed apart in the source
[9] = rats; cited from earlier work
[10] = cited from earlier work; remark: listed apart in the source
[11] = cited from earlier work; remark: listed apart in the source
[12] = combined therapy/dapoxetine monotherapy
[13] = male, human, plasma, oral, 60 mg
[14] = combined therapy/udenafil monotherapy
[15] = male, human, plasma, oral, 200 mg
[16] = male, human, plasma, oral, 200 mg, udenafil 200 mg alone
[17] = male, human, plasma, oral, udenafil 200 mg + dapoxetine 60 mg
[18] = udenafil 200 mg + dapoxetine 60 mg

## CN(C)[C@@H](CCOc1cccc2ccccc12)c1ccccc1 [Dapoxetine]
[1]; [12]
  AUC0~∞ geometric mean ratio (90% CI): 1.117 (1.048–1.191)
  CL/F geometric mean ratio (90% CI): 0.895 (0.840–0.954)
  Cmax geometric mean ratio (90% CI): 0.837 (0.758–0.925)
  t1/2β geometric mean ratio (90% CI): 0.947 (0.873–1.028)
[1]; combined therapy/dapoxetine monotherapy, listed as dapoxetine
  Cmax geometric mean ratio (90% CI): 0.837
[1]; dapoxetine 60 mg + udenafil 200 mg, mean ± SD, n=20
  CL/F: 26.59 ± 9.22 L/h
[1]; dapoxetine 60 mg alone, mean ± SD, n=20
  CL/F: 30.41 ± 11.99 L/h
[1]; dapoxetine 60 mg alone, median (min, max), n=20
  Tmax: 1.00 (0.50, 2.00) h
[1]
  AUClast geometric mean ratio (90% CI): 1.125 (1.044–1.213)
[1]; listed as dapoxetine
  AUClast geometric mean ratio (90% CI): 1.125
[1]; [13]
  AUC(0-inf): 2360 ng·h/mL
  Cmax: 437 ± 143 ng/mL
  Tmax: 1 h
[1]; male, human, plasma, oral, 60 mg, dapoxetine 60 mg alone, mean ± SD, n=20
  half-life: 16.2 ± 6.72 h
[1]; male, human, plasma, oral, span over dapoxetine alone and with udenafil
  half-life: 15.3 to 16.2 h
[1]; male, human, plasma, po, 60 mg
  AUC(0-t): 2100 ng·h/mL
[2]
  Abdominal discomfort: number of events: 1 (1)
  Abdominal discomfort: number of subjects: 1 (1)
  Adverse drug reactions, total: number of events: 24
  Decreased appetite: number of events: 0 (0)
  Decreased appetite: number of subjects: 0 (0)
  Diarrhea: number of events: 2 (2)
  Diarrhea: number of subjects: 2 (2)
  Dizziness: number of events: 5 (5)
  Dizziness: number of subjects: 5 (5)
  Headache: number of events: 2 (2)
  Headache: number of subjects: 2 (2)
  Insomnia: number of events: 0 (0)
  Insomnia: number of subjects: 0 (0)
  Nausea: number of events: 11 (11)
  Nausea: number of subjects: 11 (11)
  Ocular hyperemia: number of events: 0 (0)
  Ocular hyperemia: number of subjects: 0 (0)
  Somnolence: number of events: 1 (1)
  Somnolence: number of subjects: 1 (1)
  Suicidal ideation: number of events: 0 (0)
  Suicidal ideation: number of subjects: 0 (0)
  Vomiting: number of events: 2 (2)
  Vomiting: number of subjects: 2 (2)
  hyperhidrosis: number of events: 0 (0)
  hyperhidrosis: number of subjects: 0 (0)
  Adverse drug reactions, total: number of subjects: 12
  tolerability: well tolerated
[3]; biphasic elimination
  initial half-life: approximately 1.4 hours
[3]; by 24 hours after drug administration
  plasma concentration as share of peak concentration: approximately 5%
[3]
  Tmax: 1.0 to 1.3 h
[4]
  PE profile measures compared with placebo: improved significantly
[5]
  increase in AUC of active moiety with ketoconazole: 88%
  increase in Cmax of active moiety with ketoconazole: 23%
  increase in parent drug AUC with ketoconazole: 99%
  increase in parent drug Cmax with ketoconazole: 35%

## CCCOc1ccc(S(=O)(=O)NCCC2CCCN2C)cc1-c1nc2c(CCC)nn(C)c2c(=O)[nH]1 (centres unmarked) [Udenafil]
[6]; [14]
  AUC0~∞ geometric mean ratio (90% CI): 0.923 (0.867–0.983)
  CL/F geometric mean ratio (90% CI): 1.084 (1.017–1.154)
  Cmax geometric mean ratio (90% CI): 0.864 (0.789–0.947)
  t1/2β geometric mean ratio (90% CI): 0.984 (0.948–1.022)
[6]; combined therapy/udenafil monotherapy, listed as udenafil
  Cmax geometric mean ratio (90% CI): 0.864
[6]; [15]
  AUC(0-inf): 4930 ng·h/mL
  Cmax: 693 ± 206 ng/mL
[6]; [16]
  half-life: 11 ± 1.64 h
  Tmax: 1 h
[6]; [17]
  half-life: 10.8 ± 1.27 h
  Tmax: 2 h
[6]; male, human, plasma, po, 200 mg
  AUC(0-t): 4730 ng·h/mL
[6]; [18]
  pharmacokinetic interaction with dapoxetine: no clinically significant pharmacokinetic interactions
  CL/F: 47.31 ± 14.07 L/h
[6]; udenafil 200 mg + dapoxetine 60 mg, listed as udenafil
  pharmacokinetic interaction with dapoxetine: no significant pharmacokinetic interactions
[6]; udenafil 200 mg alone
  CL/F: 43.69 ± 12.21 L/h
[6]
  AUClast geometric mean ratio (90% CI): 0.923 (0.863–0.987)
[6]; listed as udenafil
  AUClast geometric mean ratio (90% CI): 0.923
[2]
  Abdominal discomfort: number of events: 0 (0)
  Abdominal discomfort: number of subjects: 0 (0)
  Adverse drug reactions, total: number of events: 4
  Decreased appetite: number of events: 1 (1)
  Decreased appetite: number of subjects: 1 (1)
  Diarrhea: number of events: 0 (0)
  Diarrhea: number of subjects: 0 (0)
  Dizziness: number of events: 1 (1)
  Dizziness: number of subjects: 1 (1)
  Headache: number of events: 0 (0)
  Headache: number of subjects: 0 (0)
  Insomnia: number of events: 1 (1)
  Insomnia: number of subjects: 1 (1)
  Nausea: number of events: 0 (0)
  Nausea: number of subjects: 0 (0)
  Ocular hyperemia: number of events: 1 (1)
  Ocular hyperemia: number of subjects: 1 (1)
  Somnolence: number of events: 0 (0)
  Somnolence: number of subjects: 0 (0)
  Suicidal ideation: number of events: 0 (0)
  Suicidal ideation: number of subjects: 0 (0)
  Vomiting: number of events: 0 (0)
  Vomiting: number of subjects: 0 (0)
  hyperhidrosis: number of events: 0 (0)
  hyperhidrosis: number of subjects: 0 (0)
  Adverse drug reactions, total: number of subjects: 3
  tolerability: well tolerated
[7]; combined therapy with dapoxetine
  absorption rate constant (ka): 0.50 ± 0.17 h⁻¹
[7]; monotherapy
  absorption rate constant (ka): 0.84 ± 0.29 h⁻¹
[8]; oral
  terminal half-life (t1/2β): 7.3 to 12.1 h
  time to reach peak concentration (tmax): 0.8 to 1.3 h
[8]; previously reported
  ka: 0.70 ± 0.26 h⁻¹
[9]
  absolute oral bioavailability: 38.0%–55.6
[10]
  increase of mean AUClast on co-administration of ketoconazole: 3.2 fold
  increase of mean Cmax on co-administration of ketoconazole: 1.9 fold
[10]; udenafil administered alone
  metabolic AUC ratio: 1.71
[10]; udenafil in combination with ketoconazole
  metabolic AUC ratio: 0.19

## CN1CC(=O)N2[C@H](c3ccc4c(c3)OCO4)c3[nH]c4ccccc4c3C[C@@H]2C1=O [tadalafil]
[11]
  pharmacokinetic interaction with dapoxetine: no clinically significant pharmacokinetic interactions
